# Screens from PubChem BioAssay.
# Sampled rows, rich in hits. Any-hit rate of the full collection: about 3.1%.
# OX1R antag-1 = blocks the human orexin 1 receptor. CHO/OX1R cells, Fluo-8 calcium fluorescence, orexin A. AID 434989. inhibition, % at 5 µM. actives 0.43% (n = 330,000). O43613;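 active means inhibition above its plate's threshold, mean inhibition of all tested compounds on the plate plus 3 SD, cut at about 37% in these data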;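 further: 0% = orexin A challenge wells and 100% = SB-334867-A antagonist wells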
# OX1R antag-2 = antagonists of human orexin 1 receptor (OX1R). OX1R-expressing cells, FRET antagonist read-out. actives 1.8% (n = 330,000). inhibition, % at 6.6 µM. O43613; in the data active means inhibition mostly above about 38%, no sharp cut-off; inactive means mostly below about 40%;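 further: 0% = agonist challenge alone and 100% = reference antagonist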
# GPR7 antagonist = antagonists of human GPR7 (neuropeptides B/W receptor 1). P48145. actives 1.1% (n = 290,000). GPR7-expressing cells, fluorescence antagonist assay. inhibition, % at 4.4 µM; in the data active means inhibition above about 16%, passing the limit was not always enough;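 further: cells stimulated with the agonist NPW; 0% = agonist with vehicle and 100% = vehicle without agonist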
# Target sequence (P48145 whole entry, looked up): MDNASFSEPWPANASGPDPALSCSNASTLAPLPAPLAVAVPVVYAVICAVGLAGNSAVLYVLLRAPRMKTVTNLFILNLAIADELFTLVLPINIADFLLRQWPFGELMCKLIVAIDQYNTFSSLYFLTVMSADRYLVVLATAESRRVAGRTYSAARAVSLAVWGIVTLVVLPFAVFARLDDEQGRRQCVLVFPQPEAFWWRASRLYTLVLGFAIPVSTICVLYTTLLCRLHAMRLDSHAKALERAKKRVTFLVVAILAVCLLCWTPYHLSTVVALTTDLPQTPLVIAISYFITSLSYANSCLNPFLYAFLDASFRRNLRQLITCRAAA
# CHO parental Ca = signal in parental CHO cells, OX1R antagonist counter-screen; actives 0.63% (n = 330,000); parental CHO-K1, ATP-induced calcium, Fluo-8 fluorescence; inhibition, % at 5.6 µM;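 active means inhibition above that plate's mean sample inhibition plus 3 SD, cut at about 26% in these data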;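 further: 0% = ATP-challenged DMSO wells and 100% = DMSO wells without ATP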
#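 Assay system: untransfected parental CHO cell line. Also added: ATP agonist challenge. Dosing: one dose, 5.6 µM nominal. Measured by: Fluo-8 fluorescence. Read-out: % inhibition. Benchmarks: ATP wells versus no-ATP DMSO wells. Repeats: no replicates.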
# GalR3 antagonist = human GalR3 antagonism; inhibition, % at 3 µM; HEK293 GalR3-CNG cAMP membrane potential fluorescence; galR3 body fused to GalR1 C-terminus; actives 0.44% (n = 360,000);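 active means inhibition above the screen-wide average plus 3 SD, cut at about 13% in these data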;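 further: forskolin and galanin both at EC90 stimulate the cells; cAMP rise reported by CNG channel membrane potential dye signal; 0% = forskolin plus galanin with DMSO and 100% = forskolin alone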
# Target sequence (O60755 1-299 limits assumed): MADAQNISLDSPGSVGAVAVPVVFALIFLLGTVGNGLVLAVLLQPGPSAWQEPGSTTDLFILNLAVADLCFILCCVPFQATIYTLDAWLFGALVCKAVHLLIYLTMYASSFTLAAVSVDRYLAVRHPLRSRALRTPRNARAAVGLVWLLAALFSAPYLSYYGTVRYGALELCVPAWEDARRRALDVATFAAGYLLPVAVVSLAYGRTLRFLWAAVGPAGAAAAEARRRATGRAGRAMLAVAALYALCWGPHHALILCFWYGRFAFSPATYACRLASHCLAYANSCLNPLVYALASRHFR
# Numbers without * were called inactive; . = no result shown.
SMILES,OX1R antag-1,OX1R antag-2,GPR7 antagonist,CHO parental Ca,GalR3 antagonist
Clc1ccc(C[n+]2cc(-c3ccccc3)n3c2CCC3)cc1Cl,-9.3,-5.0,4.9,-3.2,-0.4
C/C(=N\NC(=O)CCc1c[nH]c2ccccc12)c1ccc([N+](=O)[O-])cc1,-9.4,59.5*,-3.4,0.1,-3.2
COCCS(=O)(=O)N(Cc1ccc(Br)cc1)[C@@H](C)C(=O)OC,-14.7,3.7,.,-12.8,-2.5
O=c1c(-c2ccccc2)c(O)c2c(n1-c1ccccc1)CCCC2,10.8,0.3,-0.3,-3.3,-8.4
CCN1C(=O)N/C(=C/c2ccc(Sc3ccc(C)cc3)o2)C1=O,61.1*,52.2,7.2,63.9*,-4.7
O=C(NCc1ccccc1Cl)c1ccccc1CCc1ccccc1,23.3,50.4*,-7.0,65.6*,-1.7
O=C(C[n+]1cc2ccccc2c2ccccc21)c1ccccc1,-1.0,56.3*,2.8,-13.4,-3.4
COc1cc(CNc2ccc3[nH]c(=O)[nH]c3c2)cc(Br)c1OCC(=O)NC(C)(C)C,-12.4,9.9,-16.5,-11.3,-2.8
CCn1c(Cl)c(C=O)s/c1=N\S(=O)(=O)c1ccccc1,16.9,51.2,44.6*,23.7,-0.1
CCOC(=O)C1CCCN(C(=O)C2c3ccccc3Oc3ccccc32)C1 (stereo not drawn),21.9,44.9*,11.9,22.1,-1.3
O=C(N/N=C/C=C\c1ccccc1[N+](=O)[O-])c1cccnc1,1.3,14.6,-14.2,-7.6,-1.7
Cc1ccc(CN(C)C[C@H]2OCc3cnnn3CCCC(=O)N([C@H](C)CO)C[C@@H]2C)cc1,.,.,.,.,-5.9
CCN(CC)C(=O)CSc1nc(O)c(Cc2ccccc2)c(=O)n1-c1ccc(C)cc1,-4.3,12.7,-17.7,2.0,1.7
COc1ccc(CCNC(=O)c2cc3c(=O)n4cccc(C)c4nc3n(CC3CCCO3)c2=N)cc1 (stereo not drawn),-24.9,28.8,0.3,-8.6,-8.4
COc1ccccc1N(CC(O)CN1C(C)CCCC1C)S(=O)(=O)c1ccccc1 (stereo not drawn),-18.0,25.5,-5.2,-4.7,-9.8
O=C1/C(=C\c2ccc(Br)o2)SC(=Nc2ccccc2)N1c1ccccc1,-16.1,61.6*,-2.0,-15.5,0.3
COc1cccc(CNC(=O)c2cc3c(C)nc4ccccc4c3o2)c1,-15.0,9.3,-5.0,-4.3,.
Cc1cccc(Nc2ncnc(N)c2[N+](=O)[O-])n1,-12.2,56.0*,-4.2,0.0,-5.6
CC(=O)N1CCCc2cc(S(=O)(=O)N3CCCC(C(=O)N4CCN(c5cc(C)ccc5C)CC4)C3)ccc21 (stereo not drawn),50.5*,39.9*,6.1,44.3*,-2.8
CCn1cc(SCC(=O)N2CCc3ccccc32)c2ccccc21,-24.8,36.1*,-11.4,32.2*,.
S=C(SCc1cc(Cl)cc2c1OCOC2)N1CCSCC1,.,.,.,.,-8.3
CCCCOCC1CN(Cc2ccccc2OC)S(=O)(=O)c2cc(Cl)ccc2O1 (stereo not drawn),.,.,.,.,-6.5
Cc1cc(C(=O)N/N=C/c2ccc(-c3ccc([N+](=O)[O-])cc3Cl)o2)n[nH]1,-17.1,9.8,-11.3,-12.0,-6.6
COc1ccc2c(c1)NC(c1ccc(N(C)C)cc1)c1cccn1-2 (stereo not drawn),6.0,67.2*,-14.1,-10.0,-0.7
CC(=O)Nc1ccc(NC(=O)Nc2cccc(Cl)c2)cc1,-23.8,-1.6,0.6,-5.4,-6.6
SMILES,OX1R antag-1,OX1R antag-2,GPR7 antagonist,CHO parental Ca,GalR3 antagonist
CCCCC[C@H](C)N1C[C@@H](COCc2ccccc2)Oc2cc(N3CC[C@H](O)C3)ccc2S1(=O)=O,.,.,.,.,-4.4
CC1=CC(C)(C)Nc2ccc(OC(=O)c3ccco3)cc21,2.5,50.6*,-5.0,-11.0,-1.7
Cc1ccc(S(=O)(=O)N2CCC(C(=O)Nc3ccc(S(=O)(=O)N4CCCC4)cc3)CC2)cc1C,-13.7,-2.7,.,3.1,-4.1
CN(C)c1ccc(C(=O)c2ccc(N(C)C)c3ccccc23)cc1,32.1,55.2*,7.3,70.4*,1.0
CCOC(=O)c1cnc(SCCc2ccccc2)nc1N,-37.5,18.2,18.7,-4.6,3.7
O=C(Nc1cccc(C(F)(F)F)c1)Oc1ccc(Cl)c2cccnc12,33.5,23.0,31.6*,62.5*,-9.2
CCCc1nc2ccc(Cl)cn2c1Cc1ccccc1OC,.,.,.,.,0.7
CC1(C(=O)NS(=O)(=O)Cc2cccc(Cl)c2)CCN1C(=O)C1(c2ccc(Cl)cc2)CCC1 (stereo not drawn),.,.,.,.,-4.5
CN1CCN(S(=O)(=O)c2ccc(NC(=O)c3ccc([N+](=O)[O-])cc3)cc2)CC1,-17.9,44.4*,.,-17.3,-3.4
COc1ccc(CC(=O)N(Cc2ccccc2)c2ccccc2)cc1S(=O)(=O)N1CCOCC1,-6.8,58.0*,7.9,-11.9,1.5
CC(=O)N(C)c1ccc(N=Nc2c(C)[nH]n(C(N)=S)c2=O)cc1,-0.6,55.9*,-3.0,-1.2,-1.9
CN(C)c1cccc2c(S(=O)(=O)NCC3CCN(C(=O)C(=O)c4cc5ccccc5o4)CC3)cccc12,.,.,.,.,-7.7
C#CCOC(=O)CCCNc1ccc([N+](=O)[O-])cc1[N+](=O)[O-],-20.8,46.0*,0.5,6.9,-1.2
Cc1cc2nc(-c3ccc[nH]c3=O)n(Cc3ccc(F)cc3)c2cc1C,-11.5,-4.2,-1.3,-14.4,-10.2
CC(C)(C)NC(=O)C(C1CC1)n1c(-c2ccccc2)nc2ccccc21 (stereo not drawn),.,.,.,.,-7.6
Cc1nc2cc(-c3ccccc3)nn2c(N)c1-c1ccccc1,-9.0,6.6,.,-13.7,-5.3
O=[N+]([O-])c1c(NCCCO)cc(Sc2ccc(Cl)cc2)c2nonc12,10.7,31.1,4.3,19.8,6.8
COc1ccc(NC(=O)/C(C#N)=C\c2ccc(N3CCOCC3)o2)cc1,54.4*,58.9*,9.6,46.6*,-4.9
CSc1ccccc1NC(=O)CN(C)C(=O)COc1cccc2cccnc12,-4.2,32.1*,.,-9.8,-6.7
COc1ccc2nc(C)cc(SCC(=O)NNC(=O)COc3ccc(C)cc3)c2c1,6.1,32.8,-5.0,7.4,-6.9
COc1ccc(-c2cc(C(=O)N3CCN(c4ccccc4O)CC3)c3ccccc3n2)cc1OC,-8.5,26.1,-22.5,-19.9,-0.8
COc1cccc(N2C(=O)C(c3ccccc3)=C(c3nc4ccccc4s3)C2NC(C)=O)c1 (stereo not drawn),-6.0,53.0*,-7.8,-13.4,-1.3
O=C(OCC(=O)N1CCOCC1)c1cc(=O)[nH]c2ccccc12,-12.8,35.3*,.,-10.8,-3.2
Cc1ccccc1C1CCCN(C(=O)c2cc(COc3c(F)cccc3F)on2)C1 (stereo not drawn),-15.6,10.9,-10.7,42.9*,-3.2
O=C(C1=C(O)C(=O)N(c2nccs2)C1c1ccccc1)c1cc2ccccc2o1 (stereo not drawn),51.7*,6.3,5.0,38.5,-4.1
CCOC(=O)c1sc(NC(C)=O)cc1C,-7.2,11.9,0.2,-0.3,-3.6
O=C(OCCOc1ccccc1)c1cc(S(=O)(=O)N2CCOCC2)c(Cl)cc1Cl,.,.,.,.,-6.5
Cc1sc(NC(=O)c2ccco2)c(C(c2cccnc2)N2CCC(C)CC2)c1C (stereo not drawn),3.6,1.5,20.2*,-25.5,-4.0
